Test results published in PubChem BioAssay.
Active and inactive are the calls of the source.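 The calls were made as follows, unless noted: active = visually confirmed hit in the image check and inhibition above 20%; inconclusive = visually confirmed hit but inhibition not above 20%; inactive = no visual hit in the image check.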

Legend:
[1] = inhibitors of TNFa-induced NFkB p65 translocation, primary screen, imaging, HUVEC, MLSMR starter and 10KST1 sets (AID 438;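 active = inhibition above 20% together with a positive visual image hit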;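 also: compound added about 3h40 before a 20 min TNFalpha stimulation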;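 as to inhibition: signal is the nuclear over cytoplasmic p65 intensity ratio per well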); details: HUVEC TNFa-induced p65 nuclear translocation; cell count: measured here: nuclei count (cytotoxicity indicator), at 2.08 µM; inhibition: at 2 µM, stronger effect = higher value, 0% TNFa-plus-vehicle, 100% no-TNFa wells
[2] = reduction of polyQ htt aggregates in cells – imaging, exon1htt(103Q)mCFP cells, high-content imaging, primary screen (AID 483;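 active = visual image review flags a hit and inhibition of aggregation exceeds 20%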;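 also: compound exposure lasted 3 days before fixation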;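 as to nuclei count: percent of the per-plate median nuclei count of sample wells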); details: exon1htt(103Q)mCFP cell line, aggregate imaging, at 2 µM; inhibition of aggregation: stronger effect = higher value; nuclei count: measured here: cell count, toxicity
[3] = endothelial E-selectin expression blockers – imaging, HUVEC, immunofluorescence, MLSMR starter and 10KST1 sets, primary screen (AID 487); details: HUVEC TNFalpha-induced E-selectin immunofluorescence imaging, at 2 µM; inhibition: stronger effect = higher value; nuclei count: measured here: cell number, toxicity;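 as to inhibition: signal is fraction of cell area covered by stained E-selectin grains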;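 as to nuclei count: 100% = median nuclei count of all wells on the same plate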
[4] = molecular target: Voltage-gated potassium channel subunit beta-2 (Rattus norvegicus) (UniProt P62483); test: inhibitors of rat Kvbeta2 reductase activity – biochemical, NADPH fluorescence, primary screen (AID 622;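 active = fluorescence slope higher than the sample average by over 3 SD, cut at about -0.22 in these data, passing the limit was not always enough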;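 also: slope of raw intensity against log time taken from 70 to 1610 s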); details: recombinant KvBeta, 4-cyanobenzaldehyde reduction, at 10 µM, stronger effect = higher value
[5] = molecular target: Voltage-gated potassium channel subunit beta-2 (Rattus norvegicus) (UniProt P62483); test: enhancers of rat Kvbeta2 NADPH turnover – biochemical, NADPH fluorescence, primary screen (AID 623;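 active = NADPH fluorescence slope more negative than the mean of all samples by about 3 SD, 99.7% confidence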;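 also: fluorescence intensity change per second fitted from 20 to 320 s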); details: Recombinant KvBeta, NADPH fluorescence decrease slope, 10 min; at 10 µM; stronger effect = lower value
[6] = molecular target: Muscarinic acetylcholine receptor M4 (Homo sapiens) (UniProt P08173); test: M4-linked GIRK flux change, two-sided – cell-based, HEK293 M4/GIRK, thallium flux, BTC-AM, M4 allosteric agonist project, primary screen (AID 625;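 active = fluorescence slope after compound addition differing from the mean of all tested samples at 99.7% confidence, mostly higher but some lower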;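 also: thallium influx through GIRK channels coupled to M4 in HEK293 cells with BTC-AM dye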); details: at 10 µM, actives lie on both sides
Outline: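 System: HEK293 cells with M4 receptor and GIRK channels | Incubation: Cells overnight at 37 °C, BTC-AM loading 1 h, reads 2 min total | Technique: Kinetic BTC-AM fluorescence sampled at 1 Hz, 10 s pre-addition baseline | Measure: Post-addition slope, 15–24 s, of baseline-normalized fluorescence | Control set: Carbachol positive, DMSO negative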

[7] = blockers of RIG-like receptor reporter activation – cell-based, Sendai virus stimulus, luciferase, 10K MLSCN set, TLR/RLR signaling modifier project, primary screen (AID 602276;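 active = inhibition at or above 50% at 10 µM; inactive = inhibition below 50%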;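 also: firefly luciferase from ISG56 promoter only with Renilla not read in this screen; 0% = Sendai virus plus DMSO and 100% = medium plus DMSO without virus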); details: HEK293 RL24 IRF3 luciferase reporter, at 10 µM, stronger effect = higher value
[8] = TLR3 IRF3 reporter activation blockers – cell-based, poly I:C stimulus, luciferase, 10K MLSCN set, primary screen (AID 602277;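 active = inhibition of the reporter signal at or above 50%; inactive = inhibition below 50%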); details: HEK293-TLR3 RL24 IRF3 luciferase reporter, at 10 µM, stronger effect = higher value

Chain of Muscarinic acetylcholine receptor M4 (Homo sapiens) (P08173 whole entry, looked up): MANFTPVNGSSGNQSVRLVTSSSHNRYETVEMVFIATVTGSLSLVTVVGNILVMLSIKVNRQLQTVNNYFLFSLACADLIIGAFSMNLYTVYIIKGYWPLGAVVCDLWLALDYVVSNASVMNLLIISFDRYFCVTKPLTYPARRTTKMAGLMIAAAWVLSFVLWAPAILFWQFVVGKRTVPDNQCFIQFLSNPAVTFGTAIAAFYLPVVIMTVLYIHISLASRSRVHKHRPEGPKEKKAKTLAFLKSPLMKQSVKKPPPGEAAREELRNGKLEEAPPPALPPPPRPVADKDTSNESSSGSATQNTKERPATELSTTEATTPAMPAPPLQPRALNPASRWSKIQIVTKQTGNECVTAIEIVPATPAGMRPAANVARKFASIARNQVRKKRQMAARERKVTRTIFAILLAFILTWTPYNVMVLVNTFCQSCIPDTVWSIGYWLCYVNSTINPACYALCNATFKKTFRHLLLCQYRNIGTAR
Chain of Voltage-gated potassium channel subunit beta-2 (Rattus norvegicus) (P62483 whole entry, looked up): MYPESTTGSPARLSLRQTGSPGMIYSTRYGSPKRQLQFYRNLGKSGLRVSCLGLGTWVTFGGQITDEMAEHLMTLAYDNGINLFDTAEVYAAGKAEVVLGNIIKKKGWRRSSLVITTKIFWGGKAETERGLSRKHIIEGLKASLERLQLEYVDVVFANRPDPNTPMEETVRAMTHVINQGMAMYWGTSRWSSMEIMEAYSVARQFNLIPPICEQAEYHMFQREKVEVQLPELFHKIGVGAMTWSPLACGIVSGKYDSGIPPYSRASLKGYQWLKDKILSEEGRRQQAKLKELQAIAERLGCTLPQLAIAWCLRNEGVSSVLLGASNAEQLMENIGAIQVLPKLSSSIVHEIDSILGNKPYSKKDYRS

| SMILES | cell count [1] | inhibition [1] | inhibition of aggregation [2] | nuclei count [2] [%] | inhibition [3] | nuclei count [3] [%] | fluorescence slope [4] | NADPH fluorescence slope [5] | fluorescence slope [6] | inhibition [7] | inhibition [8] |
| --- | --- | --- | --- | --- | --- | --- | --- | --- | --- | --- | --- |
| CCOC(=O)C1CCCN(C(=O)c2ccc3c(=O)n(CCOC)c(=S)[nH]c3c2)C1 (stereo not drawn) | 417 | 3.9% (inactive) | -2.5% (inactive) | 81.3 | 20.2% (inactive) | 91.8 | -0.386 (inactive) | -6.4e-05 (inactive) | 0.00594 (inactive) | 6.16% (inactive) | -7.26% (inactive) |
| COc1ccccc1NC(=O)C1CC(=O)N(c2ccc(F)cc2)C1 (stereo not drawn) | 402 | 4.5% (inactive) | 13.8% (inactive) | 101 | -46.4% (inactive) | 110 | -0.583 (inactive) | -9.7e-05 (inactive) | 0.00373 (inactive) | -15.4% (inactive) | -26.4% (inactive) |
| CCC(=O)N1CCc2cc(Br)cc(S(=O)(=O)N3CCCCCC3)c21 | 434 | -3.9% (inactive) | 34.8% (inactive) | 65.9 | 13.2% (inactive) | 99.9 | -0.54 (inactive) | -5.4e-06 (inactive) | 0.00616 (inactive) | 7.37% (inactive) | 12.3% (inactive) |
| Nc1nnc(-c2ccccc2)c(-c2ccccc2)n1 | 676 | -2.1% (inactive) | 26.8% (inactive) | 83.9 | -71.1% (inactive) | 111 | -0.522 (inactive) | -3.6e-05 (inactive) | 0.00428 (inactive) | 0.988% (inactive) | 14.6% (inactive) |
| O=C(Cn1c(=O)[nH]c2ccsc2c1=O)N1CCN(c2ccc(F)cc2)CC1 | 654 | -29.9% (inactive) | -0.5% (inactive) | 106 | -34.1% (inactive) | 121 | -0.451 (inactive) | -3e-05 (inactive) | 0.00533 (inactive) | 15.1% (inactive) | 21.3% (inactive) |
| CC(=O)Nc1ccc(N2CCN(Cc3ccccc3F)CC2)cc1 | 452 | 19.4% (inactive) | 12.1% (inactive) | 102 | 34.5% (inactive) | 120 | -0.579 (inactive) | -3.8e-05 (inactive) | 0.0111 (inactive) | 8.54% (inactive) | 19% (inactive) |
| CCOC(=O)N1CCN(c2cc3nccnc3cc2F)CC1 | 412 | 3.1% (inactive) | -5.3% (inactive) | 113 | -54.5% (inactive) | 111 | -0.173 (inactive) | -4.3e-05 (inactive) | 0.00552 (inactive) | 10.4% (inactive) | -18.8% (inactive) |
| CCN(C(=O)Cc1c(C(=O)O)[nH]c2ccccc12)c1cc(OC)ccc1OC | 439 | -5.2% (inactive) | -10% (inactive) | 120 | -36% (inactive) | 143 | -0.286 (inactive) | -4e-05 (inactive) | 0.00689 (inactive) | 13.8% (inactive) | 24.5% (inactive) |
| CCOC(=O)c1ccc(NC(=O)CCNc2c(N3CCCC3)c(=O)c2=O)cc1 | 266 | 0% (inactive) | 26.6% (inactive) | 70.7 | -20.2% (inactive) | 117 | -0.609 (inactive) | 5.7e-06 (inactive) | 0.00478 (inactive) | 4.44% (inactive) | 10.6% (inactive) |
| CC1(C)NC(=O)N(CCCOc2ccc(Br)cc2Cl)C1=O | 278 | -10% (inactive) | -8.8% (inactive) | 110 | -4.9% (inactive) | 119 | -0.458 (inactive) | -2.9e-06 (inactive) | 0.00559 (inactive) | -28.8% (inactive) | -113% (inactive) |
| Cc1ccc(CS(=O)(=O)CCC(=O)NCC2CCCO2)cc1 (stereo not drawn) | 470 | 7% (inactive) | 1.1% (inactive) | 99.3 | -191% (inactive) | 121 | -0.31 (inactive) | -4.6e-05 (inactive) | 0.00623 (inactive) | 6.62% (inactive) | 8.68% (inactive) |
| COc1ccccc1Nc1nc(N)nc(CSc2nccc(C)n2)n1 | 701 | -8.6% (inactive) | -9.5% (inactive) | 99.9 | 28.3% (inactive) | 112 | -0.546 (inactive) | 4.7e-05 (inactive) | 0.00561 (inactive) | 11.6% (inactive) | 5.69% (inactive) |
| Clc1ccc(Cl)c(-c2nn3c(COc4ccccc4)nnc3s2)c1 | 678 | -5% (inactive) | -9.4% (inactive) | 104 | -81.1% (inactive) | 139 | -0.546 (inactive) | -2.8e-05 (inactive) | 0.00451 (inactive) | 23.3% (inactive) | 23.2% (inactive) |
| CCOc1cc(N2CCOCC2)c(OCC)cc1NC(=O)CSc1cccc[n+]1[O-] | 506 | 10.6% (inactive) | 2.4% (inactive) | 109 | -56.8% (inactive) | 115 | -0.506 (inactive) | -0.000267 (inactive) | 0.00543 (inactive) | 15.1% (inactive) | 18.2% (inactive) |
| CCCn1c2c(c(O)c(C(=O)NC)c1=O)CCCC2 | 323 | 3.4% (inactive) | -3.3% (inactive) | 101 | -40.9% (inactive) | 112 | -0.566 (inactive) | -6.4e-05 (inactive) | 0.00821 (inactive) | 26.6% (inactive) | 25.6% (inactive) |
| c1ccc(-c2nn3nnnc3c3ccccc23)cc1 | 194 | -3% (inactive) | 6.8% (inactive) | 91.1 | -2.7% (inactive) | 85.1 | -0.573 (inactive) | -2.5e-05 (inactive) | 0.00565 (inactive) | 8.1% (inactive) | 20.5% (inactive) |
| C=CCn1c(Cc2csc(N)n2)nnc1SCC(=O)OCC | 313 | -3.5% (inactive) | 18.2% (inactive) | 86.3 | 25.2% (inactive) | 77.4 | -0.48 (inactive) | -2.5e-05 (inactive) | 0.00546 (inactive) | 4.87% (inactive) | 10% (inactive) |
| Cc1nc2ccccn2c1C(=O)NCCCN1CCOCC1 | 521 | -7.5% (inactive) | 3% (inactive) | 102 | 11.8% (inactive) | 102 | -0.461 (inactive) | 0.000108 (inactive) | 0.0064 (inactive) | 4.89% (inactive) | 12.3% (inactive) |
| Cc1ccccc1-c1nc(CN2CCC(C(=O)NCc3cccnc3)CC2)c(C)o1 | 349 | -2.3% (inactive) | -3.7% (inactive) | 103 | -149% (inactive) | 119 | -0.476 (inactive) | -0.000229 (inactive) | 0.00551 (inactive) | 7.42% (inactive) | 17.2% (inactive) |
| O=S(=O)(Nc1cccc2ncccc12)c1cccs1 | 469 | -38% (inactive) | -0.2% (inactive) | 67.2 | 39.3% (inactive) | 23.8 | -0.486 (inactive) | 2.1e-05 (inactive) | 0.0108 (active) | -7.18% (inactive) | -3.78% (inactive) |
| COc1ccccc1-n1cnc(N)c1C(C)=O | 675 | -9.1% (inactive) | -12.9% (inactive) | 105 | -12.3% (inactive) | 110 | -0.586 (inactive) | -5.1e-05 (inactive) | 0.00353 (inactive) | 6.44% (inactive) | 5.79% (inactive) |
| Cc1csc2nc(CSc3nc4ccccc4o3)c(Br)n12 | 573 | -14.8% (inactive) | -9.5% (inactive) | 98.3 | -1.4% (inactive) | 125 | -0.536 (inactive) | 0.000171 (inactive) | 0.00576 (inactive) | -40% (inactive) | -122% (inactive) |
| CCCCn1c(CN2CCN(c3cccc(Cl)c3)CC2)nc2c1c(=O)n(C)c(=O)n2C | 581 | 3.4% (inactive) | 10.6% (inactive) | 100 | -3.3% (inactive) | 103 | -0.597 (inactive) | -6.6e-05 (inactive) | 0.00321 (inactive) | 14.4% (inactive) | -1.69% (inactive) |
| Cn1c2c(c(=O)n(C)c1=O)CN(CCCN1CCOCC1)CN2 | 541 | -5% (inactive) | 9.8% (inactive) | 115 | 41.5% (inactive) | 90.5 | -0.595 (inactive) | 2.4e-05 (inactive) | 0.00524 (inactive) | 8.17% (inactive) | 16.9% (inactive) |
| CCOc1ccccc1NC(=O)C1CCCN1C(=O)OCc1ccccc1 (stereo not drawn) | 438 | 6% (inactive) | -8.5% (inactive) | 103 | -406% (inactive) | 152 | -0.544 (inactive) | -4.2e-05 (inactive) | 0.0063 (inactive) | 4.99% (inactive) | 7.18% (inactive) |
| CN(C)c1ccc(/C=C/C(O)=C2/C(=O)N(C)C3(C)CC2c2ccccc2O3)cc1 (stereo not drawn) | 356 | -0.4% (inactive) | -5.2% (inactive) | 102 | -68% (inactive) | 115 | -0.521 (inactive) | -2e-07 (inactive) | 0.0126 (active) | 1.4% (inactive) | 23.4% (inactive) |
| Cc1nc2ccc(NC(=O)N3CCSCC3)cc2s1 | 710 | -0.4% (inactive) | -7.6% (inactive) | 111 | -93.4% (inactive) | 96.5 | -0.535 (inactive) | 5e-05 (inactive) | 0.00638 (inactive) | -33.4% (inactive) | -42.8% (inactive) |
| Cc1cc2nc3c(nc2cc1C)C1(C(=O)O)CCC3(C)C1(C)C (stereo not drawn) | 376 | -12.3% (inactive) | -4.4% (inactive) | 95 | -109% (inactive) | 101 | -0.547 (inactive) | -0.000111 (inactive) | 0.00318 (inactive) | 13.5% (inactive) | 15.6% (inactive) |
